# An excerpt weighted towards active compounds, which were near 2.5% of everything screened.
# E-selectin induc: E-selectin induction in HUVECs, primary screen, imaging, HUVEC, immunofluorescence imaging, single point | P16581 | normalized: neutral wells 0, TNF-alpha wells 100 | activation, % at 7.58 µM | hit rate 0.37% among 260,000 | AID 686992, 2013;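 active means mean E-selectin-positive cell signal at least 10% of the positive control, reached in at least 60% of replicates, without over 20% cell loss; inconclusive means no rule given, readout overlaps actives, possibly toxicity-flagged; inactive means the rest, including those meeting only one limit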
#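 System: HUVEC / Compound: single concentration / Signal: immunofluorescence imaging / Read-out: percent E-selectin-positive cells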
# FGF22 binding: binders of human FGF22 protein, primary screen, FGF22 synaptogenesis inhibitor project, biophysical, thermal shift, single point. activity (Tm shift, normalised), % at 9.99 µM. recombinant FGF22 thermal shift, SYPRO orange fluorescence; percent of sucrose octasulfate shift, DMSO zero. Fibroblast growth factor 22 (Homo sapiens), Q9HCT0. AID 651658, 2012. hit rate 1.5% among 340,000;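 active means mean Tm shift, scaled 0 neutral to 100 positive control, at about 1.3% or above, every replicate too, limit read from the data; inconclusive means no clear call, values can overlap the other calls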
# Target sequence (Q9HCT0 whole entry, looked up): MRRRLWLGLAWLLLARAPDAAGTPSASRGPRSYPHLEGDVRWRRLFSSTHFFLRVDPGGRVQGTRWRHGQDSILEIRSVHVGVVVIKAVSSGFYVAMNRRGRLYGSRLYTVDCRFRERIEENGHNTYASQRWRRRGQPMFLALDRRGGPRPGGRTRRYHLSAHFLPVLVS
# miR122 inh: miR-122 Renilla sensor signal increase in Huh7, primary screen, miR-122 inhibitor project, cell-based, single point, plate reader; hit rate 0.3% among 340,000; Huh7 miR-122 Renilla luciferase sensor, 48 h; neutral wells = 0, positive control = 100; activation (reporter increase), % at 12.5 µM;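 active means mean replicate activation score at least 90 and every replicate individually at or above 90; inconclusive means only one of the two criteria met; inactive means neither criterion met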;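 further: higher luciferase means less miR-122 activity so hits act as miR-122 inhibitors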
# SIRT5 inh: SIRT5 desuccinylase inhibitors, primary screen, biochemical, fluorescence imaging, single point, set 5; Purified SirT5, succinyl-peptide AMC, trypsin-coupled fluorescence; AID 652115, 2013; inhibition, % at 15 µM; hit rate 1.1% among 330,000; NAD-dependent protein deacylase sirtuin-5, mitochondrial (Homo sapiens), Q9NXA8; in the data active means inhibition above about 15%; inconclusive means no clear call, values can overlap the other calls
# Target sequence (Q9NXA8 whole entry, looked up): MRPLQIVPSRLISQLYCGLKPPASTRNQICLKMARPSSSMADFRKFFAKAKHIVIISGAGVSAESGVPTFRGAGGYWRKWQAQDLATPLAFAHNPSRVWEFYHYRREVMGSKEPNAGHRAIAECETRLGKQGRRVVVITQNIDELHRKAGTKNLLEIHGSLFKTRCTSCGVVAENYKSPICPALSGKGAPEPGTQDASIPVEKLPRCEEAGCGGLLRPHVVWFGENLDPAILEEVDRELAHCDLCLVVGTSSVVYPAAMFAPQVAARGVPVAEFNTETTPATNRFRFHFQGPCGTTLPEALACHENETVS
# S100A4 MyoIIA: inhibitors of S100A4-myosin IIA peptide binding, primary screen, biochemical, fluorescence polarization, TAMRA-MyoIIA peptide; inhibition, % at 10.7 µM; Protein S100-A4 (Homo sapiens), P26447; hit rate 0.14% among 360,000;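 active means mean inhibition of at least 70% across replicates, with every replicate also reaching that level; inconclusive means mean inhibition reaches 70% but some replicates fall short; inactive means mean inhibition below 70%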
# Target sequence (P26447 whole entry, looked up): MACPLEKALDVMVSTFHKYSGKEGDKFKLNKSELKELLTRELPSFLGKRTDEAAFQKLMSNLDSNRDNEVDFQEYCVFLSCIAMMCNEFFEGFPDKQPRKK
#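 incubation = readout 5 min after mixing, signal stable up to 60 min | system = S100A4 monomer protein | buffer or medium = HEPES pH 7.2 with CaCl2, KCl, NaCl, DTT, Triton | benchmarks = neutral control DMSO, positive control TFP | also added = fluorescent myosin IIA peptide, 5 nM | compound dosing = one concentration per compound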
# * hit, by the source's call; u = inconclusive; x = no result given; [ ] = dose if it differs, or a comment.
SMILES,E-selectin induc,FGF22 binding,miR122 inh,SIRT5 inh,S100A4 MyoIIA
C[C@@H]1CN([C@@H](C)CO)C(=O)c2cccc(NS(=O)(=O)c3cn(C)cn3)c2O[C@@H]1CN(C)Cc1ccc(C(F)(F)F)cc1,-14.1,0.0,3.5[16.7 µM],0.6,39.4
Cc1[nH]c2ccccc2c1C(=O)NS(=O)(=O)Nc1ccccc1,x,43.4*,8.2,1.1,2.1
CC(C)CN1CCN(CCCOC(=O)Nc2cccc3ccccc23)CC1C (centres undefined),0.1,44.2*,x,x,-0.8
COc1ccc(S(=O)(=O)Nc2ccc3c(c2)C(=O)N([C@H](C)CO)C[C@H](C)[C@H](CN(C)S(=O)(=O)c2ccc(F)cc2)OCCCC[C@@H](C)O3)cc1,0.1,-1.2,15.8[16.7 µM],9.3,-6.9
COC(=O)C[C@@H]1CC[C@H]2[C@H](COc3ccc(NS(=O)(=O)c4ccc(C)cc4)cc3C(=O)N2C)O1,-0.1,-0.4,4.9[16.7 µM],0.4,101.4*
C[C@@H]1CN([C@@H](C)CO)C(=O)c2cc(NC(=O)Nc3ccccc3)ccc2O[C@@H]1CN(C)Cc1ccc(C(F)(F)F)cc1,0.0,x,15.8[16.7 µM],3.3,-25.4
O=C(Nc1ccccc1F)N[C@H]1CC[C@H](CCNC(=O)C2CCCCC2)O[C@H]1CO,0.0,-0.6,17.8[16.7 µM],7.3,87.4*
CN1C(=O)c2cc(NC(=O)Nc3ccccc3)ccc2OC[C@H]2O[C@H](CC(=O)NC3CCC3)CC[C@@H]21,-0.1,-0.5,0.4[16.7 µM],-1.8,-0.2
O=S(=O)(/N=C(\c1ccccc1)N1CCOCC1)c1cccs1,x,x,5.5,x,x
O=S(=O)(NCc1ccco1)c1ccc(Cl)cc1Cl,-0.1,-0.3,12.0,-4.1,-0.8
CN(C)c1ccc(/C=N\Nc2ccccn2)cc1,x,-0.1,1.6,-0.5,-4.5
Cc1noc(C)c1NC(=O)N[C@@H]1CC[C@@H](CC(=O)N2CCCCC2)O[C@@H]1CO,-0.2,0.1,x,-6.6,1.7
CN1CCCCN2[C@H](CO)[C@@H](c3ccc(-c4cccnc4)cc3)[C@@H]2C1,-0.2,-0.1,6.2[16.7 µM],-2.3,-22.5
O=c1oc2ccccc2c(Nc2ccccc2O)c1[N+](=O)[O-],x,0.0,x,16.9*,-5.7
COc1cc(OC)c2c(-c3cccc(-c4ccc(N(C)C)cc4)c3)cc(=O)oc2c1,-4.7,0.0,97.2*,-2.8,-3.9
CCCN(C)C[C@H]1OCCCC[C@H](C)Oc2ccc(NS(=O)(=O)c3ccc(C)cc3)cc2C(=O)N([C@@H](C)CO)C[C@@H]1C,0.1,-0.5,4.3[16.7 µM],6.0,0.0
Cc1ccc(NC(=S)NC2CCCCC2)cc1S(=O)(=O)N(C)C,0.2,2.7*,29.9,0.3,-6.5
CCOC(=O)c1sc2nc(OCc3cccnc3)cc(C)c2c1N,0.0,0.3,x,24.8*,14.9
C=CCN1C(=O)C(CC(=O)Nc2ccc(OCC)cc2)N(Cc2ccccn2)C1=S (centres undefined),x,1.1,16.1,-3.3,-17.4
CC(C)CC#Cc1ccc2c(c1)O[C@H](CN(C)S(=O)(=O)c1cccc(F)c1)[C@@H](C)CN([C@H](C)CO)S2(=O)=O,-0.2,-0.1,20.3[16.7 µM],15.7*,-0.4
C[C@H]1CN([C@@H](C)CO)C(=O)c2cc(NC(=O)NC3CCCCC3)ccc2O[C@H]1CN(C)S(=O)(=O)c1ccc(Cl)cc1,2.4,-0.3,-7.2[16.7 µM],2.4,-2.0
C[C@@H]1CN([C@H](C)CO)C(=O)CCCn2cc(nn2)CO[C@@H]1CN(C)C(=O)Nc1ccccc1C(F)(F)F,-0.1,x,0.8[16.7 µM],x,x
Cc1ccc(NC(=O)Nc2cccc([N+](=O)[O-])c2)nc1,x,43.0*,x,-0.9,2.0
CN(C)C(=O)C[C@H]1C=C[C@H](NC(=O)Nc2cccc(F)c2)[C@@H](CO)O1,16.4,-0.2,x,0.1,2.3
CCc1ccc(/C=C2/SC(=S)N(CCC(=O)NCCCN3CCOCC3)C2=O)cc1,-0.2,0.3,-19.4,-3.2,-8.0
SMILES,E-selectin induc,FGF22 binding,miR122 inh,SIRT5 inh,S100A4 MyoIIA
CS(=O)(=O)c1ccc(Cl)c(NC(=O)CSc2nnc3n2CCCCC3)c1,0.0,43.8*,-3.7,x,6.1
C[C@H](CO)N1C[C@H](C)[C@H](CN(C)S(=O)(=O)c2cccc(F)c2)Oc2cc(C#CCN(C)C)ccc2S1(=O)=O,0.0,-0.3,-11.8[16.7 µM],5.0,-10.1
C[C@@H]1CN([C@@H](C)CO)S(=O)(=O)c2ccc(C#CC(C)(C)O)cc2O[C@@H]1CN(C)Cc1ccc(-c2ccccc2)cc1,0.1,-0.6,-1.5[16.7 µM],19.0*,2.5
C[C@H]1CN([C@@H](C)CO)C(=O)c2cc(C#CCN(C)C)cnc2O[C@H]1CN(C)C(=O)Nc1cccc(F)c1,0.2,-0.4,22.9[16.7 µM],-0.9,5.1
C/C(=N\NC(=O)CCc1c[nH]c2ccccc12)c1ccc([N+](=O)[O-])cc1,x,43.7*,x,-2.3,0.4
CN(C)S(=O)(=O)c1cccc(C(=O)Nc2cc(Cl)cc(Cl)c2)c1,x,x,28.9,x,x
CCCN(C)C[C@H]1Oc2cc(C#CCOC)ccc2S(=O)(=O)N([C@@H](C)CO)C[C@H]1C,-0.3,0.1,1.5[16.7 µM],-2.2,-24.5
O=C1CC(N2CCN(c3ccccc3)CC2)C(=O)N1c1cccc(Br)c1 (centres undefined),x,0.1,0.0,-3.3,0.3
C[C@@H]1CN([C@@H](C)CO)C(=O)Cc2cc(NC(=O)Nc3ccc4c(c3)OCO4)ccc2O[C@H]1CN(C)S(=O)(=O)c1ccc(Cl)cc1,-11.2,-0.2,-2.7[16.7 µM],-3.5,11.1
CCOc1cc(CO)cc(Br)c1OCC(=O)O,x,x,-1.2,x,x
C[C@H]1CN([C@@H](C)CO)S(=O)(=O)c2ccc(/C=C/c3ccccc3)cc2O[C@H]1CN(C)C(=O)NC1CCCC1,-2.0,0.0,-4.6[16.7 µM],19.1*,-6.7
CCC(C)N1C(=O)N(C)C2NC(=O)NC21 (centres undefined),x,0.0,x,24.9*,-1.5
CC(C)SCC(=O)Nc1ncc2c(n1)-c1ccccc1CC2,x,43.8*,x,0.3,-3.0
C[C@H]1CN([C@@H](C)CO)C(=O)c2cc(NS(=O)(=O)c3ccc(F)cc3)ccc2O[C@@H]1CN(C)Cc1ccc(Oc2ccccc2)cc1,0.1,-0.3,-8.4[16.7 µM],0.1,22.4
O=C(COC(=O)CNC(=O)c1ccccc1)NCCc1ccccc1,x,-0.3,x,-1.7,9.0
C[C@@H]1CN([C@@H](C)CO)C(=O)Cc2cc(NC(=O)Nc3ccc(C(F)(F)F)cc3)ccc2O[C@@H]1CN(C)C(=O)Nc1cccc2ccccc12,-4.6,0.5,264.9*[16.7 µM],-3.9,-4.9
COc1ccc(S(=O)(=O)N(C)C[C@H]2Oc3ccc(NC(=O)c4ccncc4)cc3C(=O)N([C@H](C)CO)C[C@H]2C)cc1,27.7*,0.1,49.4[16.7 µM],-1.5,5.9
COc1ccc(N2CCN(C(=O)[C@@H](NC(=O)c3ccccc3Cl)C(C)C)CC2)cc1,-0.1,-0.3,1.9,16.4*,-2.1
Cc1ccccc1C(=O)N/N=C1\SCC(=O)N1Cc1ccco1,24.1,43.6*,x,2.3,4.8
